Screening results from PubChem BioAssay.
Fibroblast inh: blocks proliferation of human lung fibroblasts. LL 47 human lung fibroblast viability, ATP luminescence; hits give low values. viability, % at 10 µM. hit rate 1.1% among 85,000;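 active = viability at or below 50% in the single dose screen; inactive = viability above 50%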;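 note: compound exposure lasted 72 h before the ATP readout; 100% = median luminescence of untreated cell-only wells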
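Material: Human LL 47 lung fibroblast cells | Input: 1,150 cells/well | Buffer or medium: IMEM plus 15% FBS | Compound dosing: 0.1% DMSO in all compound wells | Times: Overnight cell rest, 72 h compound treatment at 37 °C | Signal: CellTiter-Glo luminescence measuring cellular ATP | Measure: % viability versus median cells-only luminescence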
PTEN del growth: growth suppressors of cells with PTEN tumor suppressor deletion; HCT116 PTEN-null viability, CellTiter-Glo, 60 h; hits give low values; viability, % at 10 µM; hit rate 1.2% among 140,000; AID 827;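 active = viability at or below a set limit, 4 SD under the median of all tested compounds, cut at about 3.7% in these data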;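 note: PTEN knockout HCT116 line with beta catenin targeted HCT116 as companion control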
HUVEC inhibit: inhibitors of human endothelial cell proliferation. HUVEC proliferation, CellTiter-Glo luminescence, 72 h; hits give low values. hit rate 1.1% among 86,000. viability, % at 10 µM (by protocol);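 active = viability at or below 30%; inactive = viability above 30%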;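 note: 100% = median luminescence of DMSO-only cell control wells on each plate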
bCat KO growth: beta-catenin-lacking colon tumor cell growth suppression; hit rate 1.5% among 140,000; AID 818; HCT116 beta-catenin knockout viability, CellTiter-Glo, 60 h; hits give low values; viability, % at 10 µM;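 active = viability at or under a set limit, the compound median less 4 SD, cut at about 6% in these data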;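 note: 0% = Hyamine 1622 control at 20 µM and 100% = untreated cell control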
H69AR growth 86K: growth inhibitors of human H69AR lung tumor cells | H69AR lung tumor viability, ATP luminescence, 72 h; hits give low values | viability, % at 10 µM | hit rate 6% among 85,000;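 active = viability at or below 40%; inactive = viability above 40%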;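 note: multidrug resistant small cell line overexpressing MRP-1 efflux transporter; 100% = mean luminescence of untreated control wells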
The depositor's hits bear a star; x = not tested or not shown. Many of the other results were omitted from the sample, so hits are more common in it than they were.

SMILES	Fibroblast inh	PTEN del growth	HUVEC inhibit	bCat KO growth	H69AR growth 86K
O=C/C(=C\Nc1ccc(Cl)cn1)c1nc2ccccc2o1	105	87	80	90	93
O=C1CC(c2cccc(Cl)c2)Cc2nc(N3CCN(c4ccccc4)CC3)ncc21 (stereo not given)	92	77	85	79	97
Cc1cc(C)c(S(=O)(=O)Nc2cccc3nsnc23)c(C)c1	98	68	92	76	2.5*
O=C(N/N=C/c1c(Cl)cccc1Cl)c1ccc(F)cc1	x	92	x	98	x
CN(C)c1ccnc(SCc2ccccc2Cl)c1C#N	88	54	99	58	97
CCOC(=O)C1C(=O)OC(C)(C)C1C(C)C(=O)c1ccccc1 (stereo not given)	105	101	96	108	81
C=CCSc1ncccc1C(=O)NCc1ccccc1	103	92	99	92	93
NS(=O)(=O)c1cccc(NC(=O)Cn2cnc3ccccc3c2=O)c1	x	97	x	95	x
CCC(C)(C)C1CCc2c(sc(NC(=O)c3cccs3)c2C(N)=O)C1 (stereo not given)	88	87	93	90	81
CCOC(=O)c1cc2sc(C)cc2n1CC(=O)NCc1ccc(F)cc1	95	86	67	96	30*
COc1ccc(CNC(=O)c2cc3c(=O)n4ccccc4nc3n(Cc3cccnc3)c2=N)cc1	91	76	88	81	27*
C[C@@H](O)[C@@H]1NC(=O)c2cc([N+](=O)[O-])cc(I)c2NCC[C@@H](C(N)=O)NC(=O)CNC1=O	x	92	x	96	x
CCc1ccccc1-n1c(SCC(=O)Nc2ccc3c(c2)OCCO3)nc2[nH]ncc2c1=O	75	87	77	93	39*
COc1ccc(C(=O)CSc2nnc(CNC(=O)c3ccc(OC)cc3)n2C)cc1	94	96	98	102	103
C=CCn1c(SCC(=O)c2[nH]c(C)c(C(C)=O)c2C)nnc1-c1ccncc1	108	78	111	80	87
Cc1c(C(=O)NC2CCCc3ccccc32)oc2ccc(S(=O)(=O)N3CCCC3)cc12 (stereo not given)	65	56	51	64	35*
CN(C)C(=O)CSc1cccc2cccnc12	40*	6	72	4.3*	0.6*
COc1ccc(C(=O)C(C)Oc2cccc(NC(=O)c3cccc([N+](=O)[O-])c3)c2)cc1 (stereo not given)	x	78	x	86	x
COc1cc(OC)nc(-n2ncc(Br)c(Br)c2=O)n1	x	1.4*	x	1.6*	x
CC(=O)OCCNc1cc(Sc2nc3ccccc3[nH]2)c2nonc2c1[N+](=O)[O-]	x	1.5*	x	1.6*	x
O=C(c1cc2c(s1)CCCC2)N1CCN(Cc2ccc3c(c2)OCO3)CC1	98	79	82	73	89
O=C(Nc1ccc(Cl)cc1)Nc1nc(-c2sccc2Br)cs1	x	13	x	3.8*	x
C=C(C)C1CC=C(C)/C(=N/NC(=O)CNc2ccc(OCC)cc2)C1 (stereo not given)	x	70	x	57	x
Cn1c(=O)[nH]c(=O)c2c1nc(CN1CCN(c3cccc(Cl)c3)CC1)n2CCc1ccccc1	85	74	73	79	2.8*
Cc1nc([N+](=O)[O-])c(Br)n1CC(=O)c1ccc2ccccc2c1	56	26	42	24	0.4*
SMILES	Fibroblast inh	PTEN del growth	HUVEC inhibit	bCat KO growth	H69AR growth 86K
COc1cc(C(=O)Nc2ccccc2-c2nnn(CC(N)=O)n2)cc(OC)c1OC	x	108	x	104	x
Cn1ncc(Cl)c(Oc2ccc(C(C)(C)C)cc2)c1=O	x	98	x	81	x
CCCN(Cc1cc2cc(OC)ccc2[nH]c1=O)C(=O)c1ccncc1	85	66	80	74	25*
CCC(C(=O)O/N=C(\N)c1ccccc1)c1ccccc1 (stereo not given)	74	93	75	85	1.2*
CN(C)CCCN(C(=O)c1ccc2c(c1)CCCC2)c1nc2ccc(Cl)cc2s1	x	2.7*	x	3.6*	x
O=C1/C(=C\c2cccs2)Sc2ccc3ccccc3c21	x	71	x	70	x
O=C(CSc1cn(CCNC(=O)c2ccc3ccccc3c2)c2ccccc12)NCc1ccco1	98	59	62	62	9.6*
O=C(c1ccccc1OCc1ccccc1Br)N1CCN(c2ncccn2)CC1	74	40	73	51	28*
N#CC1=C(N)Oc2cc(O)ccc2C1c1cccs1 (stereo not given)	100	85	96	84	67
Cc1nnc(C)c2c(C)n(C(c3ccccc3)c3ccccc3)c(C)c12	106	64	77	71	26*
Cc1cc(=O)oc2cc(OCC(=O)N3CC(C)OC(C)C3)ccc12 (stereo not given)	104	102	94	92	93
CC(C)C(=O)Nc1ccc(C(=O)NCc2cccnc2)cc1	100	98	102	99	36*
Cc1cc(C(=O)OCC(=O)NCc2ccco2)c(C)n1-c1ccc(F)cc1	61	19	45	14	21*
N#CC1=C(N)Oc2cc(N)ccc2C1C1CCCCC1 (stereo not given)	58	25	58	29	24*
Cc1ccc(-c2nnc(SCC(=O)Nc3sc(C)c(C)c3C#N)n2C)cc1	97	94	83	82	83
CN1C2C=C3C(C#N)=C(N)C(C#N)(C#N)[C@H](c4c(F)cccc4F)[C@H]3C1CC2 (stereo not given in full)	97	62	93	52	18*
COC(=O)c1ccc(C)c(NC(=O)CCc2cc(OC)c(OC)c(OC)c2)c1	x	89	x	92	x
Cc1oc(-c2cccc(Cl)c2)nc1CN1CCCC(C(=O)NCc2ccco2)C1 (stereo not given)	90	82	76	66	60
COC(=O)c1ccc(Cl)c(NS(=O)(=O)c2ccc3c(c2)OCCO3)c1	82	34	61	39	20*
COc1ccc(N(C(=O)c2ccco2)S(=O)(=O)c2cc(Cl)c(Cl)cc2Cl)cc1	97	34	68	43	20*
Cc1cccc(C(=O)O/N=C(\N)Cc2ccc([N+](=O)[O-])cc2)c1	91	77	59	71	3.6*
CCOC(=O)c1c(CN2CCN(CCO)CC2)n(C)c2cc(Br)c(OC)cc12	72	41	45	54	16*
CSc1nnc(-c2sc3cc(C(F)(F)F)cnc3c2-c2ccccc2)n1C	60	27	65	21	25*
O=C1C=C(Nc2ccc(Cl)cc2)CC(c2ccccc2)C1 (stereo not given)	x	24	x	30	x
Cc1ccc(-c2[nH]c3ccccc3c2SCCNC(=O)c2ccc(S(=O)(=O)N3CCOCC3)cc2)cc1	x	0.8*	x	0.8*	x
SMILES	Fibroblast inh	PTEN del growth	HUVEC inhibit	bCat KO growth	H69AR growth 86K
COC1(OC)C(/C=C/c2ccc(Cl)cc2)C(C#N)(C#N)C1(OC)OC (stereo not given)	52	3.0*	7.0*	4.2*	-0.4*
O=C(/C=C\c1cn(-c2ccccc2)nc1-c1ccccc1)Nc1nccs1	x	1.2*	x	1.6*	x
COc1ccc(CCNC(=O)Cn2nnc(-c3ccc(N(C)C)cc3)n2)cc1OC	96	81	98	89	87
CCOC(=O)COc1ccc(S(=O)(=O)Nc2ccc(C)cc2)cc1	16*	93	11*	97	94
CN(C)CC(C)(C)CNS(=O)(=O)c1cccc2nsnc12	x	95	x	87	x
COc1ccc(-c2ccc(=O)n(CC(=O)N3CCN(c4ccccc4OC)CC3)n2)cc1	98	x	95	x	90
